{"data": "Experimental data gathered from unrelated publications", "target": "Mitogen-activated protein kinase kinase kinase 5 (MAP3K5, Homo sapiens, UniProt Q99683)", "One construct used (Q99683 1-1374)": "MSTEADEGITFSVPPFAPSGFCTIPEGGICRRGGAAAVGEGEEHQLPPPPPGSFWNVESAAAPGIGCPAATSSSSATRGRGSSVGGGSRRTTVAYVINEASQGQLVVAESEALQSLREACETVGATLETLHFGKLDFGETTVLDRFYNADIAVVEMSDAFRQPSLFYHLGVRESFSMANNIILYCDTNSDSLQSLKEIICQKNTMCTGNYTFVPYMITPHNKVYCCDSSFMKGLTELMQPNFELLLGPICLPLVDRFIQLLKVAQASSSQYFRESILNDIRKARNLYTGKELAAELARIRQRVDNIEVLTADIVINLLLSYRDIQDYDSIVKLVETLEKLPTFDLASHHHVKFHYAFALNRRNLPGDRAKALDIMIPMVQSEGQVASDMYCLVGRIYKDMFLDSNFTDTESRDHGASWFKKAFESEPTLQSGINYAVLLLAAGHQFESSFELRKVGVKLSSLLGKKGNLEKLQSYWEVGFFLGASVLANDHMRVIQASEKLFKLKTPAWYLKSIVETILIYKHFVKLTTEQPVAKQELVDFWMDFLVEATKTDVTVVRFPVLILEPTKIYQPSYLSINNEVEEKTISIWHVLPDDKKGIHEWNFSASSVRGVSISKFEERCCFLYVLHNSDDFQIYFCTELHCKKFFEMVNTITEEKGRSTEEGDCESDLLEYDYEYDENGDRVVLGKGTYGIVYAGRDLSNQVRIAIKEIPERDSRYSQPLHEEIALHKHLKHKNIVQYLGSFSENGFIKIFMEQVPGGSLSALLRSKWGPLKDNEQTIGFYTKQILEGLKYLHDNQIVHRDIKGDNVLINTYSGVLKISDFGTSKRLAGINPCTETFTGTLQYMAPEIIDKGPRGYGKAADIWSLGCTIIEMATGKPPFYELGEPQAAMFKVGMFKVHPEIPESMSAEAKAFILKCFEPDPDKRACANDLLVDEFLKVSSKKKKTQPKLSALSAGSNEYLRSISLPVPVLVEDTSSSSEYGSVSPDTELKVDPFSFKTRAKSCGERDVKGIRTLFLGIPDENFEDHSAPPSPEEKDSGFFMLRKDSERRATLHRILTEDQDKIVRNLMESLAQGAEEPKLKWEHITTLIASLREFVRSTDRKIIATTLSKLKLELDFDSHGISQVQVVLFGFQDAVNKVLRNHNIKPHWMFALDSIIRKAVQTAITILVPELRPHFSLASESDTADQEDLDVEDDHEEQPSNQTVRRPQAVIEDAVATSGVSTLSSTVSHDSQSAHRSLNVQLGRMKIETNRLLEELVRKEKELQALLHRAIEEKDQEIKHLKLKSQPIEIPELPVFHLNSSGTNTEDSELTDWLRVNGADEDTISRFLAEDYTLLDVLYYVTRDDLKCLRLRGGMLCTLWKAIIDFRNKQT", "note": "Protocols differ between the studies behind these lines."}
{"SMILES": "CNC(=O)Nc1ccc2c(c1)[C@@]1(CC2)OC(=O)N(CC(=O)N(Cc2ccc(F)cc2)[C@@H](C)C(F)(F)F)C1=O", "assay": "cell-free assay, competition with immobilised ligand", "conditions": "1 µM", "quantity": "remaining binding", "result": "100%"}
{"SMILES": "FC(F)(F)Oc1cccc(-c2cnc3ccc(-c4ccncc4)nn23)c1", "assay": "enzyme activity, inhibitor, radiometric", "conditions": "1 µM", "quantity": "activity vs control", "result": "88%"}
{"SMILES": "CC(=O)N1CCC(c2ccc(C(=O)NC3=NCCN3)cc2C(F)(F)F)CC1", "assay": "cell-free assay, competition with immobilised ligand", "conditions": "1 µM", "quantity": "remaining binding", "result": "100%"}
{"SMILES": "CCCCNc1ncc2c(-c3ccc(F)cc3)nn(C[C@H]3CC[C@H](N)CC3)c2n1", "assay": "target engagement in cells, inhibitor, chemoproteomics", "conditions": "20 mM", "quantity": "inhibition", "result": "-10.7%"}
{"SMILES": "CCN1CCN(Cc2ccc(NC(=O)c3ccc(C)c(/C=C/c4cnc5[nH]ccc5c4OC)c3)cc2C(F)(F)F)CC1", "assay": "target engagement in cells, inhibitor, chemoproteomics", "system": "A-375", "conditions": "5 µM", "quantity": "inhibition", "result": "-35.5%"}
{"SMILES": "N#CCCc1ccc2c(c1)-c1[nH]c3ccc([N+](=O)[O-])cc3c1CC(=O)N2", "assay": "cell-free assay", "conditions": "0.5 µM", "quantity": "remaining signal", "result": "101%"}
{"SMILES": "COc1cc(Cl)c(C(=O)N[C@@H](CN[C@H]2CC[C@@H](N)CC2)Cc2ccc(C#N)cc2)cc1-c1ccc(CN[C@H](C)c2ccc(C)cc2)o1", "assay": "enzyme activity, inhibitor", "conditions": "1 µM", "quantity": "remaining activity", "result": "94%"}
{"SMILES": "CCN1CCC2(CC1)NC(=O)c1c(c3ccc(Cl)c(Cl)c3n1C)C2C#N (racemic)", "assay": "thermal stability, DSF", "conditions": "10 µM", "quantity": "ΔTm", "result": "0.1 °C"}
{"SMILES": "O=C(Nc1cnn(-c2csc(C(=O)NC3COC3)c2)c1)Nc1c(F)cccc1Cl", "assay": "enzyme activity, inhibitor", "conditions": "5 µM", "quantity": "remaining activity", "result": "91.1%"}
{"SMILES": "CN(C(=O)c1ccccc1)c1cc(N(C)c2ccc3c(c2)CCc2ccc(C(=O)NCCN4CCOCC4)cc2C3=O)ccc1F", "assay": "cell-free assay, competition with immobilised ligand", "conditions": "1 µM", "quantity": "remaining binding", "result": "100%"}
{"SMILES": "COc1cc(/C=C/C(=O)CC(=O)/C=C/c2ccc(O)c(OC)c2)ccc1O", "assay": "enzyme activity, inhibitor", "conditions": "1 µM", "quantity": "activity vs control", "result": "101%"}
{"SMILES": "O=C1NC(=O)c2cc(Nc3ccc(F)cc3)c(Nc3ccc(F)cc3)cc21", "assay": "cell-free assay", "conditions": "0.5 µM", "quantity": "remaining signal", "result": "96.6%"}
{"SMILES": "Cc1ccc(NC(=O)c2ccc(C)c(C(F)(F)F)c2)cc1C#Cc1nn(C2CCC(O)CC2)c2ncnc(N)c12 (stereo not shown)", "assay": "cell-free assay", "conditions": "10 µM", "quantity": "remaining signal", "result": "127%"}
{"SMILES": "Cc1ccc(Nc2nccc(N(C)c3ccc4c(C)n(C)nc4c3)n2)cc1S(N)(=O)=O", "assay": "enzyme activity, inhibitor", "conditions": "10 µM", "quantity": "inhibition", "result": "5%"}
{"SMILES": "CCN1CCN(Cc2ccc(NC(=O)c3ccc(C)c(Oc4ccnc5[nH]ccc45)c3)cc2C(F)(F)F)CC1", "assay": "target engagement in cells, inhibitor, chemoproteomics", "system": "A-375", "conditions": "5 µM", "quantity": "inhibition", "result": "-27.1%"}
{"SMILES": "CCC1(CC)NC(=O)c2c(c3ccc(Cl)c(Cl)c3n2C)C1C#N (stereo not shown)", "assay": "thermal stability, DSF", "conditions": "10 µM", "quantity": "ΔTm", "result": "0.7 °C"}
{"SMILES": "CNC(=O)c1cc(Oc2ccc(NC(=O)Nc3ccc(Cl)c(C(F)(F)F)c3)cc2)ccn1", "assay": "enzyme activity, inhibitor", "conditions": "10 µM", "quantity": "inhibition", "result": "9%"}
{"SMILES": "CN1CCC2(CC1)NC(=O)c1c(c3ccc(Cl)c(Cl)c3n1C)C2C#N (racemic)", "assay": "thermal stability, DSF", "conditions": "10 µM", "quantity": "ΔTm", "result": "0.3 °C"}
{"SMILES": "Cn1c(=O)n(-c2ccc(C(C)(C)C#N)cc2)c2c3cc(-c4cnc5ccccc5c4)ccc3ncc21", "assay": "enzyme activity, inhibitor", "conditions": "10 µM", "quantity": "remaining activity", "result": "106%"}
{"SMILES": "CNCc1ccc(-c2cc(-c3nc(-c4ccc(S(=O)(=O)C(C)C)cc4)cnc3N)on2)cc1", "assay": "enzyme activity, inhibitor", "conditions": "2 µM", "quantity": "inhibition", "result": "0%"}
{"SMILES": "CC(C)(O)[C@H]1CC[C@H](Nc2ccc3ncc(-c4cccc(C(F)(F)F)c4)n3n2)CC1", "assay": "enzyme activity, inhibitor", "conditions": "1 µM", "quantity": "remaining activity", "result": "96.7%"}
{"SMILES": "CNCc1ccccc1-c1csc([C@@H](C)Nc2nc(C)nc3cc(OC)c(OC)cc23)c1", "assay": "cell-free assay, competition with immobilised ligand", "conditions": "1 µM", "quantity": "remaining binding", "result": "91%"}
{"SMILES": "CCN(CC)CCNC(=O)c1c(C)[nH]c(/C=C2\\C(=O)Nc3ccc(F)cc32)c1C", "assay": "enzyme activity, inhibitor", "conditions": "10 µM", "quantity": "inhibition", "result": "38%"}
{"SMILES": "NS(=O)(=O)c1cc(NC(=O)Cc2ccccc2)ccc1Oc1cccc(Cl)c1", "assay": "cell-free assay, competition with immobilised ligand", "conditions": "1 µM", "quantity": "remaining binding", "result": "100%"}
{"SMILES": "CN1CC(Oc2cnc(C#N)cc2-c2ccn3nc(NC(=O)C4CC4)cc3c2)C1", "assay": "enzyme activity, inhibitor", "conditions": "1 µM", "quantity": "inhibition", "result": "-2%"}
{"SMILES": "CC(C)(C)c1nc(-c2cccc(NS(=O)(=O)c3c(F)cccc3F)c2F)c(-c2ccnc(N)n2)s1", "assay": "enzyme activity, inhibitor, radiometric", "conditions": "1 µM", "quantity": "remaining activity", "result": "98%"}
{"SMILES": "Cc1noc([C@H]2C[C@@H](c3ccc(C(F)(F)F)cc3)CN(C(=O)N3CCS(=O)(=O)C3)C2)n1", "assay": "cell-free assay, competition with immobilised ligand", "conditions": "1 µM", "quantity": "remaining binding", "result": "100%"}
{"SMILES": "Cc1ccc(C(=O)Nc2ccc(CN3CCN(C)CC3)c(C(F)(F)F)c2)cc1C#Cc1cnc2cccnn12", "assay": "enzyme activity, inhibitor", "conditions": "23.5 nM", "quantity": "remaining activity", "result": "100%"}
{"SMILES": "CN(C)c1ncnc(-c2ccc3nc(Nc4cc(CN5CCN(C(=O)CC(F)(F)F)CC5)ccn4)[nH]c3c2)c1Cl", "assay": "cell-free assay, competition with immobilised ligand", "conditions": "1 µM", "quantity": "remaining binding", "result": "100%"}
{"SMILES": "Cn1c2c(c3ccc(Cl)c(Cl)c31)C(C#N)C1(CCN(C(=O)OC(C)(C)C)CC1)NC2=O (racemic)", "assay": "thermal stability, DSF", "conditions": "10 µM", "quantity": "ΔTm", "result": "0 °C"}
{"SMILES": "CCCCN(CCCC)C(=O)CN1C[C@H](c2cc(OC)c3c(c2)OCO3)[C@@H](C(=O)O)[C@@H]1CC(C)(C)CCC", "assay": "cell-free assay, competition with immobilised ligand", "conditions": "1 µM", "quantity": "remaining binding", "result": "100%"}
{"SMILES": "COc1cc(Nc2cnc(C#N)c(O[C@H](C)CN(C)C)n2)ncc1-c1cnn(C)c1", "assay": "enzyme activity, inhibitor, radiometric", "conditions": "1 µM", "quantity": "remaining activity", "result": "95%"}
{"SMILES": "COc1cccc2c(NCc3ccccc3)nc(-n3c(N)nc4ccccc43)nc12", "assay": "target engagement in cells, inhibitor, chemoproteomics", "conditions": "20 mM", "quantity": "inhibition", "result": "-7.6%"}
{"SMILES": "Cn1c2c(c3ccc(Cl)c(Cl)c31)C(C#N)C1(CCNCC1)NC2=O (racemic)", "assay": "thermal stability, DSF", "conditions": "10 µM", "quantity": "ΔTm", "result": "0.1 °C"}
{"SMILES": "Cc1cnc(NC2CCOCC2)nc1-n1cnc(C(=O)NC(CN)c2cc(F)cc(Cl)c2)c1 (stereo not shown)", "assay": "enzyme activity, inhibitor, radiometric", "conditions": "1 µM", "quantity": "remaining activity", "result": "105%"}
{"SMILES": "Cc1sc(C(=O)NC2COC2)cc1-n1cc(NC(=O)Nc2c(F)cccc2Cl)cn1", "assay": "enzyme activity, inhibitor", "conditions": "10 µM", "quantity": "remaining activity", "result": "94%"}
{"SMILES": "Cn1c2c(c3ccc(Cl)c(Cl)c31)C(C#N)C(C)(C)NC2=O (stereo not shown)", "assay": "thermal stability, DSF", "conditions": "10 µM", "quantity": "ΔTm", "result": "2.6 °C"}
